Test results from ChEMBL document CHEMBL2429791, “Preparation of asymmetric urea derivatives that target prostate-specific membrane antigen for SPECT imaging” (J Med Chem, 2013).

What was measured:
[1] = Ratio of drug level in human LNCAP cells xenografted in C.B.-17/Icr +/+ Jcl mouse to blood of C.B.-17/Icr +/+ Jcl mouse xenografted with human LNCAP and PC3 cells at 25.9 MBq, iv after 30 mins; type: ADME, organism-based; settings: LNCAP tumour xenograft relative to blood
Outline: (§1)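 Tumor-to-blood and tumor-to-muscle ratios were calculated from %ID/g values in ¹²⁵I-tracer biodistribution in LNCaP/PC-3 xenografted mice. Tail-vein dosing, n=4 per time point, sacrifice at 2 min, 30 min, 1, 3 or 6 h.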

[2] = tested on: LNCaP; experiment: Biodistribution in LNCAP cells in C.B.-17/Icr +/+ Jcl mouse xenografted with human LNCAP and PC3 cells at 25.9 MBq, iv after 3 hrs; type: ADME, organism-based; settings: in vivo
Outline: (§2)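 ¹²⁵I-labelled tracer given iv by tail vein to mice (22–24 g) bearing LNCaP (left shoulder) and PC-3 (right shoulder) xenografts of about 5–10 mm, grown from 1–5 × 10⁶ cells in 1:1 Matrigel. n=4 per time point; decapitated at 2 min, 30 min, 1, 3, 6 h. Tissues weighed and counted; uptake as %ID/g, mean ± SD.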

[3] = tested on: Liver; experiment: Drug excretion in C.B.-17/Icr […] Jcl mouse liver xenografted with human LNCAP and PC3 cells at 25.9 MBq, iv; type: ADME, organism-based; settings: in vivo
[4] = tested on: Heart; experiment: Biodistribution in heart of C.B.-17/Icr +/+ Jcl mouse xenografted with human LNCAP and PC3 cells at 25.9 MBq, iv after 2 mins; type: ADME, organism-based; settings: in vivo; outline: as §2
[5] = tested on: Blood; experiment: Biodistribution in blood of C.B.-17/Icr +/+ Jcl mouse xenografted with human LNCAP and PC3 cells at 25.9 MBq, iv after 2 mins; type: ADME, organism-based; settings: in vivo; outline: as §2
[6] = tested on: Blood; experiment: Biodistribution in blood of C.B.-17/Icr +/+ Jcl mouse xenografted with human LNCAP and PC3 cells at 25.9 MBq, iv after 30 mins; type: ADME, organism-based; settings: in vivo, 0.5 h; outline: as §2
[7] = tested on: Muscle tissue; experiment: Biodistribution in muscle of C.B.-17/Icr +/+ Jcl mouse xenografted with human LNCAP and PC3 cells at 25.9 MBq, iv after 30 mins; type: ADME, organism-based; settings: in vivo, 0.5 h
Outline: (§3)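 Radioiodinated (¹²⁵I) tracer given by tail-vein injection to mice bearing LNCaP (left shoulder) and PC-3 (right shoulder) xenografts, 22–24 g, grown to about 5–10 mm. Groups of n=4 were decapitated at 2 min, 30 min, 1 h, 3 h or 6 h. Tissues were weighed and counted, and uptake was expressed as %ID/g (mean ± SD).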

[8] = tested on: Thyroid gland; experiment: Biodistribution in thyroid of C.B.-17/Icr +/+ Jcl mouse xenografted with human LNCAP and PC3 cells at 25.9 MBq, iv after 1 hr; type: ADME, organism-based; settings: in vivo; outline: as §3
[9] = tested on: Nucleic Acid; experiment: Ratio of drug level in human LNCAP cells xenografted in C.B.-17/Icr +/+ Jcl mouse to muscle of C.B.-17/Icr +/+ Jcl mouse xenografted with human LNCAP and PC3 cells at 25.9 MBq, iv after 6 hrs; type: ADME, organism-based; settings: in vivo; outline: as §1
[10] = tested on: Heart; experiment: Biodistribution in heart of C.B.-17/Icr +/+ Jcl mouse xenografted with human LNCAP and PC3 cells at 25.9 MBq, iv after 30 mins; type: ADME, organism-based; settings: in vivo, 0.5 h; outline: as §2
[11] = tested on: Spleen; experiment: Biodistribution in spleen of C.B.-17/Icr scid/scid Jcl mouse xenografted with human LNCAP and PC3 cells at 25.9 MBq, iv after 30 mins; type: ADME, organism-based; settings: in vivo, 0.5 h
[12] = tested on: Blood; experiment: Biodistribution in blood of C.B.-17/Icr +/+ Jcl mouse xenografted with human LNCAP and PC3 cells at 25.9 MBq, iv after 1 hr; type: ADME, organism-based; settings: in vivo; outline: as §2
[13] = tested on: Serum; experiment: Drug degradation in C.B.-17/Icr +/+ Jcl mouse serum after 6 hrs; type: ADME, cell-free
Outline: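 Serum came from heart blood of isoflurane-anesthetized male C.B.-17/Icr +/+ mice (20–22 g), centrifuged at 1,500 × g and stored at −80 °C. ¹²⁵I tracer was incubated in serum at 37 °C, then methanol was added. The sample was centrifuged at 5,000 × g, passed through a 0.45 μm filter, and analyzed by radio-HPLC for intact tracer versus degradation peaks.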

[14] = tested on: Nucleic Acid; experiment: Ratio of drug level in human LNCAP cells to human PC3 cells xenografted in C.B.-17/Icr […] Jcl mouse at 25.9 MBq, iv after 2 mins; type: ADME, organism-based; settings: in vivo
[15] = tested on: Blood; experiment: Biodistribution in blood of C.B.-17/Icr scid/scid Jcl mouse xenografted with human LNCAP and PC3 cells at 25.9 MBq, iv after 2 mins; type: ADME, organism-based; settings: in vivo
[16] = tested on: LNCaP; experiment: Biodistribution in LNCAP cells in C.B.-17/Icr +/+ Jcl mouse xenografted with human LNCAP and PC3 cells at 25.9 MBq, iv after 1 hr; type: ADME, organism-based; settings: in vivo; outline: as §2
[17] = tested on: LNCaP; experiment: Biodistribution in LNCAP cells in C.B.-17/Icr +/+ Jcl mouse xenografted with human LNCAP and PC3 cells at 25.9 MBq, iv after 6 hrs; type: ADME, organism-based; settings: in vivo; outline: as §2
[18] = tested on: Nucleic Acid; experiment: Ratio of drug level in human LNCAP cells xenografted in C.B.-17/Icr +/+ Jcl mouse to muscle of C.B.-17/Icr +/+ Jcl mouse xenografted with human LNCAP and PC3 cells at 25.9 MBq, iv after 1 hr; type: ADME, organism-based; settings: in vivo; outline: as §1
[19] = Ratio of drug level in human PC3 cells xenografted in C.B.-17/Icr +/+ Jcl mouse to blood of C.B.-17/Icr +/+ Jcl mouse xenografted with human LNCAP and PC3 cells at 25.9 MBq, iv after 3 hrs; type: ADME, organism-based; settings: PC3 tumour xenograft relative to blood
Outline: (§4)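 Mice (22–24 g) carried PC-3 (right shoulder) and LNCaP (left shoulder) tumors, raised by injecting 1–5 × 10⁶ cells in 1:1 PBS/Matrigel and used at about 5–10 mm diameter. [¹²⁵I]-tracer was given via the tail vein, n=4 per time point, and mice were decapitated at 2 min, 30 min, 1, 3 or 6 h. Tissues were weighed and γ-counted as %ID/g. Tumor/blood and tumor/muscle ratios were taken from %ID/g, mean ± SD.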

[20] = tested on: Nucleic Acid; experiment: Ratio of drug level in human PC3 cells xenografted in C.B.-17/Icr +/+ Jcl mouse to muscle of C.B.-17/Icr +/+ Jcl mouse xenografted with human LNCAP and PC3 cells at 25.9 MBq, iv after 2 mins; type: ADME, organism-based; settings: in vivo; outline: as §4
[21] = tested on: Spleen; experiment: Biodistribution in spleen of C.B.-17/Icr +/+ Jcl mouse xenografted with human LNCAP and PC3 cells at 25.9 MBq, iv after 3 hrs; type: ADME, organism-based; settings: in vivo; outline: as §3
[22] = tested on: PC-3; experiment: Biodistribution in PC3 cells in C.B.-17/Icr +/+ Jcl mouse xenografted with human LNCAP and PC3 cells at 25.9 MBq, iv after 30 mins; type: ADME, organism-based; settings: in vivo, 0.5 h; outline: as §2
[23] = tested on: Stomach; experiment: Biodistribution in stomach of C.B.-17/Icr +/+ Jcl mouse xenografted with human LNCAP and PC3 cells at 25.9 MBq, iv after 30 mins; type: ADME, organism-based; settings: in vivo, 0.5 h; outline: as §3
[24] = tested on: Liver; experiment: Biodistribution in liver of C.B.-17/Icr […] Jcl mouse xenografted with human LNCAP and PC3 cells at 25.9 MBq, iv after 6 hrs; type: ADME, organism-based; settings: in vivo; outline: as §2
[25] = Ratio of drug level in human PC3 cells xenografted in C.B.-17/Icr +/+ Jcl mouse to blood of C.B.-17/Icr +/+ Jcl mouse xenografted with human LNCAP and PC3 cells at 25.9 MBq, iv after 30 mins; type: ADME, organism-based; settings: PC3 tumour xenograft relative to blood; outline: as §4

Compound: O=C(O)CC[C@H](NC(=O)N[C@@H](CSC1CC(=O)N(CCCC[C@H](NC(=O)CNC(=O)c2cccc([125I])c2)C(=O)O)C1=O)C(=O)O)C(=O)O (stereo not given in full)
- Kp at 0.5 h [1]: 7.2
- Drug uptake [2]: 9.5 % ID/g
- Drug excretion [3]: Active
- Drug uptake [4]: 5.4 % ID/g
- Drug uptake [5]: 7.4 % ID/g
- Drug uptake [6]: 1.3 % ID/g
- Drug uptake [7]: 0.6 % ID/g
- Drug uptake [8]: 0.01 %ID
- Ratio [9]: 76.7
- Drug uptake [10]: 2.1 % ID/g
- Drug uptake [11]: Active
- Drug uptake [12]: 1 % ID/g
- Stability [13]: Stable
- Ratio [14]: 1.5
- Drug uptake [15]: 8.9 % ID/g
- Drug uptake [16]: 7 % ID/g
- Drug uptake [17]: 6.7 % ID/g
- Ratio [18]: 15.5
- Kp at 3 h [19]: 0.4
- Ratio [20]: 1.9
- Drug uptake [21]: 16.1 % ID/g
- Drug uptake [22]: 0.9 % ID/g
- Drug uptake [23]: 2.2 %ID
- Drug uptake [24]: 4.5 % ID/g
- Kp at 0.5 h [25]: 0.7
